Test results: ChEMBL document CHEMBL2440094, “Thiazolidinone-peptide hybrids as dengue virus protease inhibitors with antiviral activity in cell culture” (J Med Chem, 2013)
Active and inactive are the calls of the source. The rule behind the calls is not given here.

Legend:
[1] = biological target: Prothrombin (Homo sapiens) (UniProt P00734); experiment: Inhibition of thrombin (unknown origin) using Boc-Val-Pro-Arg-AMC as substrate at 25 uM after 10 mins by continuous fluorimetric assay
How it was run: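 Thrombin (10 nM) preincubated 15 min with inhibitor (25 μM final) in 50 mM Tris-HCl pH 7.5, 150 mM NaCl, 0.05% Tween 20. Boc-Val-Pro-Arg-AMC then added to 50 μM (Km 16 μM). Fluorescence (ex 355 nm, em 460 nm) followed for 10 min as slope. Triplicate; percent inhibition versus no-inhibitor control.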

West Nile virus = experiment: Inhibition of West Nile virus NS2B-NS3 protease expressed in Escherichia coli BL 21 (DE3) using Abz-Gly-Leu-Lys-Arg-Gly-Gly-3-(NO2)Tyr as substrate at 50 uM after 15 mins
Dengue virus = experiment: Inhibition of Dengue virus NS2B-NS3 protease expressed in Escherichia coli BL 21 (DE3) using Abz-Nle-Lys-Arg-Arg-Ser-3-(NO2)Tyr as substrate at 50 uM after 15 mins
Huh-7 = experiment: Cytotoxicity against human HuH7 cells at <50 uM after 48 hrs by firefly reporter assay; assay type: cell-based; details: huh-7, 48 h
How it was run: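 Uninfected Huh-7 cells stably expressing firefly luciferase, seeded 5000/well and incubated overnight at 37 °C. Compound added at 1.56–50 μM, plus 100, 200 and 400 μM, then incubated as for infected cells (further 48 h after the 4 h point). Firefly luminescence read with 70 μM luciferin and 2 mM ATP. Mean of three wells as percent of DMSO control.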

dengue virus type 2 = experiment: Antiviral activity against Dengue virus 2 infected in human Huh-7 cells assessed as inhibition of viral replication after 48 hrs by luciferase reporter gene assay; assay type: functional, organism-based; details: Huh-7, 48 h
How it was run: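 Huh-7 cells seeded 5000/well, incubated overnight at 37 °C, then given compound (1.56–50 μM final, 2-fold series in DMEM with 10% FCS). Dengue 2 renilla luciferase reporter virus (MOI 10) added 4 h later. After 48 h at 37 °C, cells lysed and renilla luminescence read with coelenterazine. At least four wells per concentration, expressed relative to DMSO control. EC50 by nonlinear regression.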

[2] = Permeability of the compound by PAMPA; assay type: ADME; details: read-out: permeability
How it was run: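 PAMPA with precoated trilayer lipid/oil/lipid membranes, donor wells holding 200 μM compound in PBS pH 7.4 (2% DMSO final), in triplicate. Incubated 5 h at room temperature. Donor and acceptor concentrations determined by UV plate reader or HPLC-UV against calibration curves. Pe and mass retention R calculated.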

Row | SMILES | inhibition [1] | inhibition (West Nile virus) | inhibition (Dengue virus) [%] | EC50 (dengue virus type 2) [µM] | Papp [2] [×10⁻⁶ cm/s] | Activity (Huh-7)
1 | CCCC[C@H](NC(=O)[C@H](CCCCN)NC(=O)[C@H](CCCNC(=N)N)NC(=O)c1ccc(/C=C2\SC(=S)N(C3CC3)C2=O)cc1)C(N)=O | 6.3% | 46.4% | 94.6 |  |  | 
2 | CCCC[C@H](NC(=O)[C@H](CCCCN)NC(=O)[C@H](CCCNC(=N)N)NC(=O)c1ccc(/C=C2\SC(=S)N(c3ccc(C)cc3)C2=O)cc1)C(N)=O | 10.2% | 50.9% | 95 |  |  | 
3 | CCCC[C@H](NC(=O)[C@H](CCCCN)NC(=O)[C@H](CCCNC(=N)N)NC(=O)CN1C(=O)/C(=C/c2ccc(OC)c(OC)c2)SC1=S)C(N)=O | 13.8% | 30.2% | 46.5 |  |  | 
4 | CCCC[C@H](NC(=O)[C@H](CCCCN)NC(=O)[C@H](CCCCN)NC(=O)c1ccc(/C=C2\SC(=O)N(Cc3ccccc3)C2=O)cc1)C(N)=O | 16.7% | 36.9% | 83 |  |  | 
5 | CCCC[C@H](NC(=O)[C@H](CCCCN)NC(=O)[C@H](CCCNC(=N)N)NC(=O)c1ccc(/C=C2\NC(=S)N(Cc3ccccc3)C2=O)cc1)C(N)=O | 11.4% | 29.2% | 83.5 |  |  | 
6 | CCCC[C@H](NC(=O)[C@H](CCCCN)NC(=O)[C@H](CCCNC(=N)N)NC(=O)c1cccc(/C=C2\SC(=O)N(C3CCCC3)C2=O)c1)C(N)=O | 13% | 52.9% | 92.4 | 53.8 | 1.9 | 
7 | CCCC[C@H](NC(=O)[C@H](CCCCN)NC(=O)[C@H](CCCNC(=N)N)NC(=O)CC1SC(=S)N(Cc2ccc(OC)cc2)C1=O)C(N)=O (some centres undefined) | 76.8% | inactive | 23 | 30.3 |  | 
8 | O=C(O)c1ccc(/C=C2\SC(=O)N(Cc3ccccc3)C2=O)cc1 | 12.2% | 22.1% | 30.7 |  |  | 
9 | CCCC[C@H](NC(=O)[C@H](CCCC)NC(=O)[C@H](CCCNC(=N)N)NC(=O)c1ccc(/C=C2\SC(=O)N(Cc3ccccc3)C2=O)cc1)C(N)=O | 8.3% | 88.3% | 81.4 |  |  | 
10 | CCCC[C@@H](NC(=O)[C@@H](CCCCN)NC(=O)[C@@H](CCCNC(=N)N)NC(=O)c1ccc(/C=C2\SC(=O)N(Cc3ccccc3)C2=O)cc1)C(N)=O | 11.1% | 47.5% | 73.9 |  | 0.29 | 
11 | CCCC[C@H](NC(=O)c1ccc(/C=C2\SC(=O)N(Cc3ccccc3)C2=O)cc1)C(=O)N[C@@H](CCCCN)C(=O)N[C@@H](CCCNC(=N)N)C(N)=O | 6.3% | 60.3% | 66.8 |  |  | 
12 | CCCC[C@H](NC(=O)[C@H](CCCCN)NC(=O)[C@H](CCCNC(=N)N)NC(=O)c1ccc(/C=C2\SC(=S)N(c3ccc(Cl)cc3)C2=O)cc1)C(N)=O | 11.1% | 53.6% | 96.7 | 35.7 | 1.02 | 
13 | CCCC[C@H](NC(=O)[C@H](CCCCN)NC(=O)[C@H](CCCNC(=N)N)NC(=O)[C@H](Cc1ccccc1)N1C(=O)/C(=C/c2ccc(OC)c(OC)c2)SC1=S)C(N)=O | 18.9% | 25% | 60.8 | > 50 |  | 
14 | N=C(N)NCCC[C@H](NC(=O)c1ccc(/C=C2\SC(=O)N(Cc3ccccc3)C2=O)cc1)C(N)=O | 13.2% | 16.9% | 32.4 |  |  | 
15 | CCCC[C@H](NC(=O)[C@H](CCCCN)NC(=O)[C@H](CCCNC(=N)N)NC(=O)c1ccc(/C=C2\SC(=S)N(CC3CCCO3)C2=O)cc1)C(N)=O (some centres undefined) | 13.3% | 53.4% | 93.3 |  |  | 
16 | CCCC[C@H](NC(=O)[C@H](CCCCN)NC(=O)[C@H](CCCNC(=N)N)NC(=O)c1ccc(/C=C2\NC(=S)N(c3ccccc3)C2=O)cc1)C(N)=O | 18% | 44.1% | 85.2 |  |  | 
17 | CCCC[C@H](NC(=O)[C@H](CCCNC(=N)N)NC(=O)[C@H](CCCNC(=N)N)NC(=O)c1ccc(/C=C2\SC(=O)N(Cc3ccccc3)C2=O)cc1)C(N)=O | 13.7% | 74% | 92.7 |  |  | 
18 | CCCC[C@H](NC(=O)[C@H](CCCCN)NC(=O)[C@H](CCCNC(=N)N)NC(=O)c1cccc(/C=C2\SC(=S)NC2=O)c1)C(N)=O | 17.6% | 34.6% | 75.2 | > 50 |  | 
19 | CCCC[C@H](NC(=O)[C@H](CCCCN)NC(=O)[C@H](CCCNC(=N)N)NC(=O)c1ccc(/C=C2\SC(=S)N(C(C)C)C2=O)cc1)C(N)=O | 12% | 63.7% | 94.4 |  |  | 
20 | CCCC[C@H](NC(=O)[C@H](CCCCN)NC(=O)[C@H](CCCNC(=N)N)NC(=O)c1ccc(/C=C2\SC(=S)N(c3ccccc3)C2=O)cc1)C(N)=O | 14.2% | 37.8% | 90 |  |  | 
21 | CCCC[C@H](NC(=O)[C@H](CCCCN)NC(=O)[C@H](CCCNC(=N)N)NC(=O)c1ccc(/C=C2\SC(=S)N(c3ccc(OC)cc3)C2=O)cc1)C(N)=O | 8.5% | 42.9% | 92.5 | 42.5 | 0.59 | 
22 | CCCC[C@H](NC(=O)[C@H](CCCCN)NC(=O)[C@H](CCCNC(=N)N)NC(=O)c1ccc(/C=C2\SC(=O)N(c3ccc(C)cc3)C2=O)cc1)C(N)=O | 13.8% | 42.4% | 93.8 |  | 0.66 | 
23 | N=C(N)NCCC[C@H](NC(=O)c1ccc(/C=C2\SC(=O)N(Cc3ccccc3)C2=O)cc1)C(=O)N[C@@H](CCCCN)C(N)=O | inactive | 76.2% | 83.1 |  |  | 
24 | CCCC[C@H](NC(=O)[C@H](CCCCN)NC(=O)[C@H](CCCNC(=N)N)NC(=O)c1ccc(/C=C2\SC(=S)N(c3ccc(F)cc3)C2=O)cc1)C(N)=O | 6.5% | 35.5% | 89.7 |  |  | 

More lines, main results first:

Row | inhibition [1] | inhibition (West Nile virus) | inhibition (Dengue virus) [%] | EC50 (dengue virus type 2) [µM] | Papp [2] [×10⁻⁶ cm/s] | SMILES | Activity (Huh-7)
25 | 12.5% | 33.2% | 93.2 |  |  | C=CCN1C(=O)S/C(=C\c2ccc(C(=O)N[C@@H](CCCNC(=N)N)C(=O)N[C@@H](CCCCN)C(=O)N[C@@H](CCCC)C(N)=O)cc2)C1=O | 
26 | 11% | 52.7% | 94.2 |  |  | CCCC[C@H](NC(=O)[C@H](CCCCN)NC(=O)[C@H](CCCNC(=N)N)NC(=O)c1ccc(/C=C2\SC(=S)N(CCC)C2=O)cc1)C(N)=O | 
27 | 22.8% | 22.4% | 89.3 |  |  | CCCC[C@H](NC(=O)[C@H](CCCCN)NC(=O)[C@H](CCCNC(=N)N)NC(=O)c1ccc(/C=C2\SC(=S)N(CCOC(C)=O)C2=O)cc1)C(N)=O | 
28 | 14.5% | 27% | 84.4 | > 50 |  | CCCC[C@H](NC(=O)[C@H](CCCCN)NC(=O)[C@H](CCCNC(=N)N)NC(=O)c1ccc(/C=C2\SC(=O)NC2=O)cc1)C(N)=O | Non-toxic
29 | 19% | 48.5% | 96.5 |  |  | CCCC[C@H](NC(=O)[C@H](CCCCN)NC(=O)[C@H](CCCNC(=N)N)NC(=O)c1ccc(/C=C2\SC(=O)N(CC)C2=O)cc1)C(N)=O | 
30 | 12.9% | 28.4% | 90.3 | > 50 |  | CCCC[C@H](NC(=O)[C@H](CCCCN)NC(=O)[C@H](CCCNC(=N)N)NC(=O)c1ccc(/C=C2\SC(=S)N(CCO)C2=O)cc1)C(N)=O | 
31 | 9.2% | 38.1% | 91.1 |  |  | CCCC[C@H](NC(=O)[C@H](CCCCN)NC(=O)[C@H](CCCNC(=N)N)NC(=O)c1ccc(/C=C2\SC(=O)N(C)C2=O)cc1)C(N)=O | Non-toxic
32 | inactive | 33.6% | 94.5 |  |  | CCCC[C@H](NC(=O)[C@H](CCCCN)NC(=O)[C@H](CCCNC(=N)N)NC(=O)c1ccc(/C=C2\SC(=O)N(CCC)C2=O)cc1)C(N)=O | 
33 | 10.2% | 60.9% | 72.1 |  |  | CCCC[C@H](NC(=O)[C@H](CCCNC(=N)N)NC(=O)[C@H](CCCCN)NC(=O)c1ccc(/C=C2\SC(=O)N(Cc3ccccc3)C2=O)cc1)C(N)=O | 
34 | 11.8% | 26.5% | 95.9 | > 50 |  | CCCC[C@H](NC(=O)[C@H](CCCCN)NC(=O)[C@H](CCCNC(=N)N)NC(=O)c1ccc(/C=C2\SC(=O)N(CCO)C2=O)cc1)C(N)=O | 
35 | 10.6% | 30.9% | 95.8 |  |  | CCCC[C@H](NC(=O)[C@H](CCCCN)NC(=O)[C@H](CCCNC(=N)N)NC(=O)c1ccc(/C=C2\SC(=O)N(C(C)C)C2=O)cc1)C(N)=O | 
36 | 13.6% | 45.4% | 93.4 |  |  | CCCC[C@H](NC(=O)[C@H](CCCCN)NC(=O)[C@H](CCCNC(=N)N)NC(=O)c1ccc(/C=C2\SC(=S)N(CC)C2=O)cc1)C(N)=O | 
